Results taken from ChEMBL document CHEMBL2390913, “In vitro biosynthesis, isolation, and identification of predominant metabolites of 2-(4-(2-hydroxyethoxy)-3,5-dimethylphenyl)-5,7-dimethoxyquinazolin-4(3H)-one (RVX-208)” (Eur J Med Chem, 2013).

Legend:
[1] = Drug metabolism in New Zealand White rabbit liver microsomes assessed per 4 mg/ml of protein at 2 mM after 24 hrs by LC-MS/MS analysis in presence of 25 mM UDPGA; type: ADME, Oryctolagus cuniculus, Microsome; settings: read-out: Drug metabolism
How it was run: (§1)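 Optimization incubations with rabbit or calf liver microsomes or rabbit S9. Final substrate was 0.2, 0.5 or 2 mM, from DMSO stocks diluted 100-fold. Protein was 1 or 4 mg/mL and UDPGA 5 or 25 mM. Other components were 100 mM potassium phosphate pH 7.4 and an NADPH regenerating system. Microsomes were pre-treated on ice with alamethicin. Reactions ran at 37 °C, were stopped with methanol, processed, and analysed by LC/MS.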

[2] = Drug metabolism in New Zealand White rabbit liver microsomes assessed per mg/ml of protein at 0.5 mM after 24 hrs by LC-MS/MS analysis in presence of 25 mM UDPGA; type: ADME, Oryctolagus cuniculus, Microsome; settings: read-out: Drug metabolism; how it was run: as §1
[3] = Drug metabolism in New Zealand White rabbit liver microsomes assessed per 4 mg/ml of protein at 0.5 mM after 24 hrs by LC-MS/MS analysis in presence of 25 mM UDPGA; type: ADME, Oryctolagus cuniculus, Microsome; settings: read-out: Drug metabolism; how it was run: as §1
[4] = Drug metabolism in New Zealand White rabbit liver S9 fraction assessed per 4 mg/ml of protein at 2 mM after 24 hrs by LC-MS/MS analysis in presence of 25 mM UDPGA; type: ADME, subcellular, Oryctolagus cuniculus; settings: read-out: Drug metabolism; how it was run: as §1
[5] = Drug metabolism in New Zealand White rabbit liver microsomes assessed per 4 mg/ml of protein at 0.5 mM after 24 hrs by LC-MS/MS analysis in presence of 5 mM UDPGA; type: ADME, Oryctolagus cuniculus, Microsome; settings: read-out: Drug metabolism; how it was run: as §1
[6] = Activity at human recombinant glucuronyl transferase at 100 uM after 1 to 24 hrs by LC-MS/MS analysis in presence of UDPGA; type: ADME
How it was run: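 Recombinant human UDP-glucuronyl transferases. The mix held 100 mM potassium phosphate pH 7.4, 3.3 mM MgCl2, 5 mM UDPGA, and enzyme protein at 0.025–1 mg/mL depending on the enzyme. Substrate came from a 10 mM methanol stock. Mixtures were pre-warmed 5 min at 37 °C, the enzyme was added, and they were shaken at 37 °C for 1, 6 or 24 h. Methanol quench, centrifugation, filtration, drying, resuspension, LC/MS.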

[7] = Drug metabolism in New Zealand White rabbit liver microsomes assessed per mg/ml of protein at 2 mM after 24 hrs by LC-MS/MS analysis in presence of 5 mM UDPGA; type: ADME, Oryctolagus cuniculus, Microsome; settings: read-out: Drug metabolism; how it was run: as §1
[8] = Drug metabolism in New Zealand White rabbit liver microsomes assessed per mg/ml of protein at 0.5 mM after 24 hrs by LC-MS/MS analysis in presence of 5 mM UDPGA; type: ADME, Oryctolagus cuniculus, Microsome; settings: read-out: Drug metabolism; how it was run: as §1
[9] = Drug metabolism in New Zealand White rabbit liver S9 fraction assessed per 4 mg/ml of protein at 0.5 mM after 24 hrs by LC-MS/MS analysis in presence of 5 mM UDPGA; type: ADME, subcellular, Oryctolagus cuniculus; settings: read-out: Drug metabolism; how it was run: as §1
[10] = Drug metabolism in New Zealand White rabbit liver S9 fraction assessed per mg/ml of protein at 0.2 mM after 24 hrs by LC-MS/MS analysis in presence of 5 mM UDPGA; type: ADME, subcellular, Oryctolagus cuniculus; settings: read-out: Drug metabolism; how it was run: as §1
Liver microsomes = assay: Drug metabolism in human liver microsomes assessed as M5 metabolite level at 100 uM after 4 hrs by LC/MS analysis in presence of UDPGA; type: ADME, Microsome
How it was run: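 Human liver microsomes under the screening protocol. Mix: 0.50 mg protein in 0.5 mL, 100 mM potassium phosphate pH 7.4, NADPH regenerating system, 5 mM UDPGA, 5 mM D-saccharic acid lactone. Microsomes were pre-incubated with alamethicin and the mix pre-warmed 5 min at 37 °C. After 4 h at 37 °C, the reaction was diluted with cold methanol and centrifuged. The filtered supernatant went to analytical HPLC; the M5 fraction was taken for MS/MS.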

[11] = Drug metabolism in New Zealand White rabbit liver S9 fraction assessed per mg/ml of protein at 0.5 mM after 24 hrs by LC-MS/MS analysis in presence of 5 mM UDPGA; type: ADME, subcellular, Oryctolagus cuniculus; settings: read-out: Drug metabolism; how it was run: as §1
[12] = Drug metabolism in New Zealand White rabbit liver S9 fraction assessed per 4 mg/ml of protein at 2 mM after 24 hrs by LC-MS/MS analysis in presence of 5 mM UDPGA; type: ADME, subcellular, Oryctolagus cuniculus; settings: read-out: Drug metabolism; how it was run: as §1
[13] = Drug metabolism in New Zealand White rabbit liver microsomes assessed per mg/ml of protein at 0.2 mM after 24 hrs by LC-MS/MS analysis in presence of 5 mM UDPGA; type: ADME, Oryctolagus cuniculus, Microsome; settings: read-out: Drug metabolism; how it was run: as §1
[14] = Drug metabolism in New Zealand White rabbit liver S9 fraction assessed per mg/ml of protein at 2 mM after 24 hrs by LC-MS/MS analysis in presence of 25 mM UDPGA; type: ADME, subcellular, Oryctolagus cuniculus; settings: read-out: Drug metabolism; how it was run: as §1
[15] = Drug metabolism in calf liver microsomes assessed per mg/ml of protein at 2 mM after 24 hrs by LC-MS/MS analysis in presence of 5 mM UDPGA; type: ADME, Bos taurus, Microsome; settings: cattle, read-out: Drug metabolism; how it was run: as §1
[16] = Drug metabolism in New Zealand White rabbit liver microsomes assessed per mg/ml of protein at 0.2 mM after 24 hrs by LC-MS/MS analysis in presence of 25 mM UDPGA; type: ADME, Oryctolagus cuniculus, Microsome; settings: read-out: Drug metabolism; how it was run: as §1
[17] = Drug metabolism in calf liver microsomes assessed per 4 mg/ml of protein at 2 mM after 24 hrs by LC-MS/MS analysis in presence of 5 mM UDPGA; type: ADME, Bos taurus, Microsome; settings: cattle, read-out: Drug metabolism; how it was run: as §1
[18] = Drug metabolism in New Zealand White rabbit liver S9 fraction assessed per mg/ml of protein at 2 mM after 24 hrs by LC-MS/MS analysis in presence of 5 mM UDPGA; type: ADME, subcellular, Oryctolagus cuniculus; settings: read-out: Drug metabolism; how it was run: as §1
[19] = Drug metabolism in calf liver microsomes assessed per 4 mg/ml of protein at 0.5 mM after 24 hrs by LC-MS/MS analysis in presence of 5 mM UDPGA; type: ADME, Bos taurus, Microsome; settings: cattle, read-out: Drug metabolism; how it was run: as §1
[20] = Drug metabolism in New Zealand White rabbit liver S9 fraction assessed per 20 mg of protein at 1 mM after 24 hrs by LC/MS analysis in presence of UDPGA; type: ADME, subcellular, Oryctolagus cuniculus; settings: read-out: Drug metabolism
How it was run: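 Scale-up reaction with rabbit liver S9. Each mix was 10 mL with 20 mg S9 protein, 100 mM potassium phosphate pH 7.4, 1 mM substrate (from a 0.1 M DMSO stock), an NADPH regenerating system (1.3 mM NADP+, 3.3 mM glucose-6-phosphate, 0.4 U/mL G6PDH, 3.3 mM MgCl2) and 10 mM UDPGA. Six parallel vials were shaken 24 h at 37 °C, then pooled, methanol-quenched, and passed through C18 SPE and prep HPLC.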

[21] = Drug metabolism in New Zealand White rabbit liver S9 fraction assessed per 4 mg/ml of protein at 0.5 mM after 24 hrs by LC-MS/MS analysis in presence of 25 mM UDPGA; type: ADME, subcellular, Oryctolagus cuniculus; settings: read-out: Drug metabolism; how it was run: as §1
[22] = Drug metabolism in New Zealand White rabbit liver S9 fraction assessed per mg/ml of protein at 0.5 mM after 24 hrs by LC-MS/MS analysis in presence of 25 mM UDPGA; type: ADME, subcellular, Oryctolagus cuniculus; settings: read-out: Drug metabolism; how it was run: as §1
[23] = Drug metabolism in New Zealand White rabbit liver S9 fraction assessed per mg/ml of protein at 0.2 mM after 24 hrs by LC-MS/MS analysis in presence of 25 mM UDPGA; type: ADME, subcellular, Oryctolagus cuniculus; settings: read-out: Drug metabolism; how it was run: as §1
[24] = Drug metabolism in New Zealand White rabbit liver microsomes assessed per mg/ml of protein at 2 mM after 24 hrs by LC-MS/MS analysis in presence of 25 mM UDPGA; type: ADME, Oryctolagus cuniculus, Microsome; settings: read-out: Drug metabolism; how it was run: as §1
[25] = Drug metabolism in New Zealand White rabbit liver microsomes assessed per 4 mg/ml of protein at 2 mM after 24 hrs by LC-MS/MS analysis in presence of 5 mM UDPGA; type: ADME, Oryctolagus cuniculus, Microsome; settings: read-out: Drug metabolism; how it was run: as §1

metabolised at 24 h, 2000 µM [1]: 48.9% | metabolised at 24 h, 500 µM [2]: 49.4% | metabolised at 24 h, 500 µM [3]: 54.3% | metabolised at 24 h, 2000 µM [4]: 35.2% | metabolised at 24 h, 500 µM [5]: 24.1% | Activity [6]: < 1% | metabolised at 24 h, 2000 µM [7]: 38.4% | metabolised at 24 h, 500 µM [8]: 39.5% | metabolised at 24 h, 500 µM [9]: 33% | metabolised at 24 h, 200 µM [10]: 22.3% | Drug metabolism (Liver microsomes): Active | metabolised at 24 h, 500 µM [11]: 23.2% | metabolised at 24 h, 2000 µM [12]: 30.3% | metabolised at 24 h, 200 µM [13]: 34.6% | metabolised at 24 h, 2000 µM [14]: 16.7% | metabolised at 24 h, 2000 µM [15]: 40.9% | metabolised at 24 h, 200 µM [16]: 49.7% | metabolised at 24 h, 2000 µM [17]: 50.1% | metabolised at 24 h, 2000 µM [18]: 17.5% | metabolised at 24 h, 500 µM [19]: 56% | metabolised at 24 h, 1000 µM [20]: 22% | metabolised at 24 h, 500 µM [21]: 41.3% | metabolised at 24 h, 500 µM [22]: 25.7% | metabolised at 24 h, 200 µM [23]: 21.4% | metabolised at 24 h, 2000 µM [24]: 39.7% | metabolised at 24 h, 2000 µM [25]: 30%
SMILES: COc1cc(OC)c2c(=O)[nH]c(-c3cc(C)c(OCCO)c(C)c3)nc2c1 [APABETALONE]
